Calls of active or inactive are those of the source. The rule behind the calls is not given here.
How the values were obtained:
[1] = biological target: T1, Sodium-dependent proline transporter (Homo sapiens, UniProt Q99884); experiment: Inhibition of human high-affinity L-proline transporter expressed in COS1 cells by [3H]proline uptake assay; assay type: cell-based, COS-1
T1 sequence (Q99884 whole entry): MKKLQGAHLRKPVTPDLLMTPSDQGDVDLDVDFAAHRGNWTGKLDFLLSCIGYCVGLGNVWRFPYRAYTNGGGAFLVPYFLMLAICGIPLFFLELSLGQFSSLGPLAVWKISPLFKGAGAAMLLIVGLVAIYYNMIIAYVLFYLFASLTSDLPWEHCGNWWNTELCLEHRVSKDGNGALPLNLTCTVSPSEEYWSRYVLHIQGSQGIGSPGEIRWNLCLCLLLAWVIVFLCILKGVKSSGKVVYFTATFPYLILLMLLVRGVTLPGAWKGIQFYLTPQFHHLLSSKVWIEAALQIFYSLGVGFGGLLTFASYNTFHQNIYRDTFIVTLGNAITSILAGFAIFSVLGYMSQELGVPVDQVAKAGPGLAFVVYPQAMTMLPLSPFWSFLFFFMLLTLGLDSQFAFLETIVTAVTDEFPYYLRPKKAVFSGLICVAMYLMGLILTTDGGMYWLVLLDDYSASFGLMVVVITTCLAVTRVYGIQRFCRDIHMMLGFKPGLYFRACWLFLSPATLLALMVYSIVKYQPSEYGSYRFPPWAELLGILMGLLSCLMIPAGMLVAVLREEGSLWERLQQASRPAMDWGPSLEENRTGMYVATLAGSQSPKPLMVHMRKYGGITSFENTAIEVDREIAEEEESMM

[2] = Stability in mouse liver homogenates assessed as remaining parent compound level after 30 mins; assay type: ADME, tissue-based; conditions: liver homogenate, read-out: Stability
Outline: (§1)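 Compound incubated 30 min with S9 fraction of mouse liver homogenate; parent compound remaining measured.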

[3] = Protein binding in plasma (unknown origin) by equilibrium dialysis assay; assay type: ADME, cell-free; conditions: read-out: PPB (converted)
Outline: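 Plasma protein binding measured by equilibrium dialysis.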

[4] = Stability in mouse liver S9 fraction assessed as remaining parent compound level after 30 mins; assay type: ADME, subcellular; conditions: read-out: Stability; outline: as §1
[5] = AUC (0 to infinity) in albino C57BL/6 mouse at 100 mg/kg, po; assay type: ADME, organism-based; design: time infinity, dose 100 mg/kg, route oral; conditions: plasma
Outline: (§2)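 Single oral administration at 100 mpk to C57BL/6 albino mice; plasma exposure parameters (Tmax, Cmax, AUC) derived.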

[6] = Drug level in albino C57BL/6 mouse brain at 100 mg/kg, po after 6 hrs; assay type: ADME, organism-based; design: dose 100 mg/kg, route oral; conditions: read-out: Drug uptake
Mus musculus [7] = experiment: Toxicity in albino C57BL/6 mouse assessed as effect on open field trial parameters at 100 mg/kg, po; assay type: organism-based; design: dose 100 mg/kg, route oral; conditions: in vivo
[8] = Tmax in albino C57BL/6 mouse at 100 mg/kg, po; assay type: ADME, organism-based; design: dose 100 mg/kg, route oral; conditions: in vivo; outline: as §2
Mus musculus [9] = experiment: Induction of cognitive improvement in albino C57BL/6 mouse trace conditioning model assessed as improvement in response to conditioned stimulus at 100 mg/kg, po; assay type: functional, organism-based; design: dose 100 mg/kg
Outline: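 C57 mice (n = 13) given 100 mpk PO alongside a vehicle control group; fear conditioning with context freezing portion scored as response to conditioned stimulus; statistical comparison with vehicle by P value.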

[10] = Ratio of drug level in brain to plasma in albino C57BL/6 mouse at 100 mg/kg, po after 6 hrs; assay type: ADME, organism-based; design: dose 100 mg/kg, route oral; conditions: read-out: BPR
[11] = biological target: T2, Sodium-dependent dopamine transporter (Homo sapiens, UniProt Q01959); experiment: Inhibition of DAT (unknown origin) at 10 uM
T2 sequence (Q01959 whole entry): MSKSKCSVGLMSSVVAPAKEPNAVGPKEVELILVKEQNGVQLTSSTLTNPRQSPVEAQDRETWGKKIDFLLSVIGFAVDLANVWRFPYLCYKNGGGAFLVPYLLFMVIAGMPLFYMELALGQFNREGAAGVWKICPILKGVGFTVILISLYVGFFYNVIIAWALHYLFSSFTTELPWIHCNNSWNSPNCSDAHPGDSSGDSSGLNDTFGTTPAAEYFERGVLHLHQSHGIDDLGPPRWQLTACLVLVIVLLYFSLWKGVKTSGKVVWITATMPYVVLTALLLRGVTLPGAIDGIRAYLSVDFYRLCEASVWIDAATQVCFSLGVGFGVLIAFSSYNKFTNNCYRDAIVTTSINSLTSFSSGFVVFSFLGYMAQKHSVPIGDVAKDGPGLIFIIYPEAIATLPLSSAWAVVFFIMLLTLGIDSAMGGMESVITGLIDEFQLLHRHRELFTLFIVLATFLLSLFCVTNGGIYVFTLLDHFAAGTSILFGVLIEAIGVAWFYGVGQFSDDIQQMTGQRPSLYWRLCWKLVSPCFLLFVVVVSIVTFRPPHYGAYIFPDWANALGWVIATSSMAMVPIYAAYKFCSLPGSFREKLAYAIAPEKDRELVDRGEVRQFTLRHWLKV

Mus musculus [12] = experiment: Toxicity in albino C57BL/6 mouse at 100 mg/kg, po; assay type: organism-based; design: dose 100 mg/kg, route oral; conditions: in vivo
[13] = Cmax in albino C57BL/6 mouse at 100 mg/kg, po; assay type: ADME, organism-based; design: dose 100 mg/kg, route oral; conditions: in vivo; outline: as §2
Mus musculus [14] = experiment: Toxicity in mouse assessed as induction of lethargy at 1 mg/kg, iv; assay type: organism-based; design: dose 1 mg/kg, route intravenous; conditions: in vivo
Outline: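 Mice dosed IV at 1 mpk and observed for lethargy.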

[15] = biological target: T2, Sodium-dependent dopamine transporter; experiment: Inhibition of DAT (unknown origin)
hERG (KCNH2) = hERG (KCNH2) (Homo sapiens, UniProt Q12809); experiment: Inhibition of human ERG at 10 uM
hERG (KCNH2), sequence (Q12809 whole entry): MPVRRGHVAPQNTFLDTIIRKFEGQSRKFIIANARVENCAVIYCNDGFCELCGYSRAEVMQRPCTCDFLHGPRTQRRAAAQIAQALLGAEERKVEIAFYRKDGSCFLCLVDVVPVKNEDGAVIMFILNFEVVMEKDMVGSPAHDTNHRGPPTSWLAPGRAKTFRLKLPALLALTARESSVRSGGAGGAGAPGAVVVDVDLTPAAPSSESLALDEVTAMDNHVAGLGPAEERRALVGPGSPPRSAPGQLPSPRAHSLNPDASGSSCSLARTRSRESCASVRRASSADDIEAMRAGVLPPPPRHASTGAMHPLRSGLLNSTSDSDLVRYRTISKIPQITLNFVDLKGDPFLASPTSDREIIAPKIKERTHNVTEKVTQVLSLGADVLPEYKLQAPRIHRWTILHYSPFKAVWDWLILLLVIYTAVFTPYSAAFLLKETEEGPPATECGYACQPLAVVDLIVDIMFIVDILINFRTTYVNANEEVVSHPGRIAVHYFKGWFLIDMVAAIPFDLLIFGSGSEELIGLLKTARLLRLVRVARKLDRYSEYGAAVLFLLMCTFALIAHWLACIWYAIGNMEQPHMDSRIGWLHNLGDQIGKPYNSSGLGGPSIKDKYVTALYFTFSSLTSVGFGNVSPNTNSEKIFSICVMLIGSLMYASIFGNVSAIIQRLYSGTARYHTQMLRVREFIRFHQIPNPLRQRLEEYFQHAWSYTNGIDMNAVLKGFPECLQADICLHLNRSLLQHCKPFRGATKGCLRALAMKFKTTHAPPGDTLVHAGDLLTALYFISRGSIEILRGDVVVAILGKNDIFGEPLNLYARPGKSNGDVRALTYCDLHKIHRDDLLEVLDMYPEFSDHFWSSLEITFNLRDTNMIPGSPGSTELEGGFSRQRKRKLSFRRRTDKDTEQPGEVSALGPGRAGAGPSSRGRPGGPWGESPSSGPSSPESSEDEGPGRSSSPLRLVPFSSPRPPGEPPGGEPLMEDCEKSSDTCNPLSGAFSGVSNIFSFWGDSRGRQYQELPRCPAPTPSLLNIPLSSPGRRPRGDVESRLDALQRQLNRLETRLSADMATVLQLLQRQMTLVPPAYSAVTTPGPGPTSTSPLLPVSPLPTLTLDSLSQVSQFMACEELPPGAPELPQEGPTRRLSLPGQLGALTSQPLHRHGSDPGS

[16] = Inhibition of GlyT (unknown origin); design: species or system Homo sapiens

Row | Structure (SMILES) | IC50 [1] [µM] | further results
1 | N#Cc1ccc(-c2ccc(C(=O)N3CCN(c4ncccn4)CC3)cc2)cc1 | 0.19 | 
2 | O=C(c1ccc(-c2ccccc2)cc1)N1CCN(c2nccs2)CC1 | 0.146 | 
3 | O=C(c1ccccc1-c1ccccc1)N1CCN(c2ncccn2)CC1 | 6.01 | 
4 | O=C(c1ccc(-c2cccc(Cl)c2)cc1)N1CCCN(c2ncccn2)CC1 | 0.089 | 
5 | O=C(c1ccc(NCc2ccccc2)cc1)N1CCN(c2ncccn2)CC1 | 0.87 | remaining at 0.5 h [2]: 63%; fraction unbound [3]: 0.05
6 | Cc1csc(-c2ccc(C(=O)N3CCN(c4ncccn4)CC3)cc2)c1 | 0.034 | 
7 | O=C(c1ccc(-c2ccccc2)cc1)N1CCN(c2ccccn2)CC1 | 0.16 | remaining at 0.5 h [4]: 53%
8 | O=C(c1ccc(-c2ccc(Cl)s2)cc1)N1CCN(c2ncccn2)CC1 | 0.15 | 
9 | O=C(O)C1CN(c2ncccn2)CCN1C(=O)c1ccc(-c2cccc(Cl)c2)cc1 (stereo not given) | 0.128 | 
10 | O=C(c1ccc(-c2ccccc2)cc1)N1CCN(c2ncccn2)CC1 | 0.28 | 
11 | Cc1ccc(-c2ccc(C(=O)N3CCN(c4ncccn4)CC3)cc2)cc1 | 0.034 | 
12 | O=C(c1ccc(-c2cccc(Cl)c2)cc1)N1CCN(c2ncccn2)CC1CO (stereo not given) | 0.076 | 
13 | O=C(c1ccc(-c2ccccc2)cc1)N1CCN(c2cnccn2)CC1 | 1.3 | 
14 | O=C(c1ccc(-c2cccc(Cl)c2)cc1)N1CC2CN(c3ncccn3)CC2C1 (stereo not given) | 0.036 | 
15 | O=C(c1ccc(-c2ccccc2)cc1)N1CCN(c2nccc(C(F)(F)F)n2)CC1 | 2.18 | 
16 | O=C(c1ccc(-c2cccc(C(F)(F)F)c2)cc1)N1CCN(c2ncccn2)CC1 | 0.071 | 
17 | C[C@H]1CN(c2ncccn2)CCN1C(=O)c1ccc(-c2ccc(Cl)cc2)cc1 | 0.021 | 
18 | O=C(c1ccc(Oc2ccccc2)cc1)N1CCN(c2ncccn2)CC1 | 1.95 | 
19 | CC1CN(C(=O)c2ccc(-c3ccccc3)cc2)CCN1c1ncccn1 (stereo not given) | 0.477 | 
20 | O=C(c1ccc(-c2cccc(OC(F)(F)F)c2)cc1)N1CCN(c2ncccn2)CC1 | 0.073 | 
21 | O=C(c1ccc(C2CCCCC2)cc1)N1CCN(c2ncccn2)CC1 | 7.01 | 

Row | Structure (SMILES) | IC50 [1] [µM] | further results
22 | O=C(c1ccc(-c2cccc(Cl)c2)cc1)N1CC2CC1CN2c1ncccn1 (stereo not given) | 1.34 | 
23 | CCc1ccc(-c2ccc(C(=O)N3CCN(c4ncccn4)CC3)cc2)cc1 | 0.077 | 
24 | Cc1ccccc1-c1ccc(C(=O)N2CCN(c3ncccn3)CC2)cc1 | 0.653 | 
25 | Cc1ccc(-c2ccc(C(=O)N3CCN(c4ncccn4)CC3)cc2)s1 | 0.061 | 
26 | O=C(c1ccc(-c2ccccc2)cc1)N1CCN(c2ccccc2)CC1 | 1.48 | 
27 | CC(C)(C)C1CN(c2ncccn2)CCN1C(=O)c1ccc(-c2cccc(Cl)c2)cc1 (stereo not given) | 0.7 | 
28 | O=C(c1ccc(-c2ccccc2)cc1)N1CCN(c2cccnn2)CC1 | 5 | 
29 | COc1ccc(-c2ccc(C(=O)N3CCN(c4ncccn4)CC3)cc2)cc1 | 0.23 | 
30 | CC1CN(c2ncccn2)CC(C)N1C(=O)c1ccc(-c2cccc(Cl)c2)cc1 (stereo not given) | 0.024 | 
31 | N#Cc1cccc(-c2ccc(C(=O)N3CCN(c4ncccn4)CC3)cc2)c1 | 0.19 | 
32 | O=C(c1cccc(-c2ccccc2)c1)N1CCN(c2ncccn2)CC1 | 1.88 | 
33 | O=C(c1ccc(-c2cccc(Cl)c2)cc1)N1CC2CCC(C1)N2c1ncccn1 | 0.027 | remaining at 0.5 h [4]: 75%; AUC(0-inf) [5]: 24000 ng·h/mL; concentration at 6 h [6]: 2260 ng/mL; Activity (Mus musculus [7]): Non-toxic; Tmax [8]: 22.8 min; Activity (Mus musculus [9]): inactive; Kp at 6 h [10]: 1.7; inhibition [11]: inactive; Activity (Mus musculus [12]): Non-toxic; Cmax [13]: 4500 ng/mL
34 | Cc1ccnc(N2CCN(C(=O)c3ccc(-c4ccccc4)cc3)CC2)n1 | 0.27 | 
35 | C[C@@H]1CN(c2ncccn2)CCN1C(=O)c1ccc(-c2ccc(Cl)cc2)cc1 | 0.057 | 
36 | O=C(c1ccc(-c2ccc(Cl)cc2)cc1)N1CCN(c2ncccn2)CC1 | 0.052 | fraction unbound [3]: 0.022
37 | O=C(c1ccc(OCc2ccccc2)cc1)N1CCN(c2ncccn2)CC1 | 0.27 | remaining at 0.5 h [2]: 45%
38 | O=C(c1ccc(-c2cccc(Cl)c2)cc1)N1C2CCC1CN(c1ncccn1)C2 | 0.018 | remaining at 0.5 h [4]: 70%; Activity (Mus musculus [14]): Toxic; IC50 [15]: 6.1 µM; inhibition at 10 µM (hERG (KCNH2)): 59%; IC50 [16]: > 10 µM
39 | O=C(c1ccc(-c2ccccc2C(F)(F)F)cc1)N1CCN(c2ncccn2)CC1 | 1.26 | 
40 | CC1(C)CN(c2ncccn2)CCN1C(=O)c1ccc(-c2cccc(Cl)c2)cc1 | 0.053 | 
41 | O=C(c1ccc(-c2cccc(Cl)c2)cc1)N1CCN(c2ncccn2)CC1 | 0.036 | remaining at 0.5 h [4]: 90%; fraction unbound [3]: 0.008; IC50 [15]: 3.4 µM; IC50 [16]: > 10 µM

From ChEMBL document CHEMBL3352673, “Novel inhibitors of the high-affinity L-proline transporter as potential therapeutic agents for the treatment of cognitive disorders” (Bioorg Med Chem Lett, 2014)
